19 compounds from ChEMBL document CHEMBL1148648, “Novel 1,3-disubstituted 8-(1-benzyl-1H-pyrazol-4-yl) xanthines: high affinity and selective A2B adenosine receptor antagonists” (J Med Chem, 2006) can be followed below.

pKi: −log10 of the molar value.

The target in experiment [1] is Adenosine receptors; A2b & A3 (Homo sapiens) (UniProt P29275+P0DMS8). The experiment is described as follows: Selectivity for human adenosine A2b receptor over adenosine A3 receptor. Format: protein assay.
The target of the next experiment is T1, Adenosine receptor A3 (Homo sapiens, UniProt P0DMS8).
T1 sequence (P0DMS8 whole entry): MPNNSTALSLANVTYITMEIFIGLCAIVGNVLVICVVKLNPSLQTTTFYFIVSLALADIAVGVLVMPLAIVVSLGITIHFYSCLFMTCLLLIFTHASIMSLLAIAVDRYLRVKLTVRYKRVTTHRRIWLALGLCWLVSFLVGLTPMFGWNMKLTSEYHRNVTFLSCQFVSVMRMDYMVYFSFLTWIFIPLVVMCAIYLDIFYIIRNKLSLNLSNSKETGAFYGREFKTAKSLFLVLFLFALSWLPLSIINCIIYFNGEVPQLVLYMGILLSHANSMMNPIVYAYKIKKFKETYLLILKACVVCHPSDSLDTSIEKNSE
The experiment is described as follows: Displacement of [125I]AB-MECA from human adenosine A3 receptor expressed in CHO cells. It counts as cell-based. In short, it runs like this: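 Membranes from CHO cells stably expressing human A3 receptor, prepared like the A2B membranes. Incubated 90 min at 25 °C with gentle agitation, then filtered and washed 4× in ice-cold TM buffer. Nonspecific binding was defined with 1 µM IB-MECA.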
For orientation: Loss of bound radioactivity is the signal in a displacement assay; it reports binding, not function.

The target of a further experiment is T2, Adenosine receptor A1 (Homo sapiens, UniProt P30542).
T2 sequence (P30542 whole entry): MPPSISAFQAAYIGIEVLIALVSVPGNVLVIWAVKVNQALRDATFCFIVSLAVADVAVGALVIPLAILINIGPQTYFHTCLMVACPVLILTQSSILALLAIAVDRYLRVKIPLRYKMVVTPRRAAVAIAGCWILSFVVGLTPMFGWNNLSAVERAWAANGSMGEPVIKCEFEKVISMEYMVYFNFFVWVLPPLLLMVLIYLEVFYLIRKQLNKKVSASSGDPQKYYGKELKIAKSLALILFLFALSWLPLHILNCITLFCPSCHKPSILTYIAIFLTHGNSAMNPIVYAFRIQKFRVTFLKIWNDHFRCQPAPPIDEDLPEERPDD
The experiment is described as follows: Displacement of [3H]CPX from human adenosine A1 receptor expressed in CHO cells.

Experiment [2] has as its target Adenosine receptors; A1 & A2b (Homo sapiens) (UniProt P30542+P29275). The experiment in a line: Selectivity for human adenosine A2b receptor over adenosine A1 receptor. Format: protein assay.
A further experiment deals with T3, Adenosine receptor A2b (Homo sapiens, UniProt P29275).
T3 sequence (P29275 whole entry): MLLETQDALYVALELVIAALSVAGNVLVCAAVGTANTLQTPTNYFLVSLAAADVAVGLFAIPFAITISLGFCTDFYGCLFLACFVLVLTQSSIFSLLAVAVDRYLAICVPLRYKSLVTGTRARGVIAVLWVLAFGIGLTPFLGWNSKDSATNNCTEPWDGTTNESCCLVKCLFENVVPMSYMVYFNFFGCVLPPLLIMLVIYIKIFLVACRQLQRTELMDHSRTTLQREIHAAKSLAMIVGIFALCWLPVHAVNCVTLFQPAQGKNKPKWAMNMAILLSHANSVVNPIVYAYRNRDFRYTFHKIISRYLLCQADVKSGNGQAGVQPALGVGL
The experiment in a line: Displacement of [3H]ZM241385 from human adenosine A2b receptor expressed in HEK cells. It counts as cell-based, HEK293.

Another experiment deals with Adenosine receptor A2a (Homo sapiens, UniProt P29274). The experiment in a line: Displacement of [3H]ZM-241385 from human adenosine A2a receptor expressed in HEK cells. It counts as cell-based, HEK293.
Sequence of Adenosine receptor A2a (P29274 whole entry): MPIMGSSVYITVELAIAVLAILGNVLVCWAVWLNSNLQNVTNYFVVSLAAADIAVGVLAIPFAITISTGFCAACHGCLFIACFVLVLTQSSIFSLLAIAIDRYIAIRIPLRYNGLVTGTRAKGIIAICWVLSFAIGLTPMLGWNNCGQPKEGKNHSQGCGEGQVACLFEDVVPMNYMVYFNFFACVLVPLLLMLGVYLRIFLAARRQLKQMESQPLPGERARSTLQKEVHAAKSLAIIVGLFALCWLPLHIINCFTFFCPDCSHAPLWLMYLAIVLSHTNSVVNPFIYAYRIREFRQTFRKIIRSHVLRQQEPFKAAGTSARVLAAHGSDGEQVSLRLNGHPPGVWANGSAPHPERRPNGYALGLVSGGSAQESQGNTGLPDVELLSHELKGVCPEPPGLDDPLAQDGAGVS
In experiment [3] the target is Adenosine A2 receptor (Homo sapiens) (UniProt P29275+P29274). The experiment is described as follows: Selectivity for human adenosine A2b receptor over adenosine A2a receptor. It counts as protein assay.

For orientation: pKi means the negative decadic logarithm of the Ki, by convention in mol/L. High values mean a low Ki, low ones a high Ki. As to `CCCn1c(=O)c2[nH]c(-c3cnn(Cc4cccc(F)c4)c3)nc2n(CCC)c1=O`, the Ratio Ki amounted to 4 in experiment [1], 13 in experiment [2] and 18 in experiment [3]. Also, the pKi at Adenosine receptor A3 is 7.25; at Adenosine receptor A1, 6.77; on Adenosine receptor A2b, 7.85; on Adenosine receptor A2a, 6.64.
Take `CCCn1c(=O)c2nc(-c3cn[nH]c3)[nH]c2n(CCC)c1=O`: the figures for the Ratio Ki in experiment [1], in experiment [2] and in experiment [3] were 2, 2 and 23, respectively.
With `CCCn1c(=O)c2[nH]c(-c3cnn(Cc4ccccc4)c3)nc2n(CCC)c1=O`, the figures for the Ratio Ki in experiment [1], in experiment [2] and in experiment [3] were 15, 7 and 26, respectively. The pKi at Adenosine receptor A3 was 6.77; on Adenosine receptor A1, 7.12; at Adenosine receptor A2b, 7.96; at Adenosine receptor A2a, 6.54.
With `CCCn1c(=O)c2nc(-c3cnn(Cc4ccc(F)c(F)c4)c3)[nH]c2n(CCC)c1=O`, the pKi on Adenosine receptor A1 was 6.77; at Adenosine receptor A2b it was 7.46; at Adenosine receptor A2a it was 6.55. Moreover, the Ratio Ki in experiment [2] stood at 7; in experiment [3] it was 8.
The corresponding values for `CCCn1c(=O)c2nc(-c3cnn(Cc4cccc(OC)c4)c3)[nH]c2n(CCC)c1=O` are 7.47, 7.47, 7.15, 1 and 2.
In the case of `Cn1c(=O)c2nc(-c3cnn(Cc4ccccc4)c3)[nH]c2n(C)c1=O`, the pKi is less than 5.22 at Adenosine receptor A1, 5.64 on Adenosine receptor A2b and 5.46 on Adenosine receptor A2a. In addition, the Ratio Ki in experiment [2] was determined as 2; in experiment [3], 1.
The corresponding values for `CCCn1c(=O)c2nc(-c3cnn(Cc4cccc(Cl)c4F)c3)[nH]c2n(CCC)c1=O` are 6.28, 7.24, 6.06, 9 and 13.
As to `CCCn1c(=O)c2[nH]c(-c3cc(NC(=O)Cc4ccc(OC)c(OC)c4)nn3C)nc2n(CCC)c1=O`, the pKi at Adenosine receptor A3, at Adenosine receptor A1 and at Adenosine receptor A2a was less than 6.00 each time.
On to `CCCn1c(=O)c2nc(-c3cnn(Cc4cc(C(F)(F)F)ccc4Cl)c3)[nH]c2n(CCC)c1=O`, for which the Ratio Ki came out at 129 in experiment [1], 54 in experiment [2] and 63 in experiment [3]. Also, the pKi on Adenosine receptor A3 is 5.55; on Adenosine receptor A1, 5.92; on Adenosine receptor A2b, 7.66; on Adenosine receptor A2a, 5.85.
For the compound `CCn1c(=O)c2nc(-c3cnn(Cc4cccc(F)c4)c3)[nH]c2n(CC)c1=O`, the pKi on Adenosine receptor A1 was 6.42; at Adenosine receptor A2b, 8.30; on Adenosine receptor A2a, 6.54. The Ratio Ki is 76 in experiment [2] and 58 in experiment [3].
On to `CCCn1c(=O)c2nc(-c3cnn(Cc4ccc(C(F)(F)F)cc4)c3)[nH]c2n(CCC)c1=O`, for which the pKi at Adenosine receptor A1 is 7.39; on Adenosine receptor A2b, 7.70; on Adenosine receptor A2a, 6.82. The Ratio Ki came to 2 in experiment [2] and 7 in experiment [3].
The corresponding values for `CCCn1c(=O)c2nc(-c3cnn(CCc4ccccc4)c3)[nH]c2n(CCC)c1=O` are 7.77, 7.13, 6.24, 0.2 and 7.
The corresponding values for `CCCn1c(=O)c2nc(-c3cnn(Cc4cccc(Cl)c4)c3)[nH]c2n(CCC)c1=O` are 7.51, 7.74, 7.10, 2 and 4.
The corresponding values for `CCCn1c(=O)c2nc(-c3cnn(Cc4ccc(Cl)cc4)c3)[nH]c2n(CCC)c1=O` are 8.15, 7.74, 7.06, 0.5 and 4.
For `CCn1c(=O)c2nc(-c3cnn(Cc4cccc(C(F)(F)F)c4)c3)[nH]c2n(CC)c1=O`, the pKi on Adenosine receptor A1 is 6.24; at Adenosine receptor A2b it was 7.89; at Adenosine receptor A2a it was 6.35. The Ratio Ki stood at 44 in experiment [2] and 34 in experiment [3].
Regarding `Cn1c(=O)c2nc(-c3cnn(Cc4cccc(C(F)(F)F)c4)c3)[nH]c2n(C)c1=O`, the Ratio Ki in experiment [1] was 1000; in experiment [2] it was 990; in experiment [3], 690. Also, the pKi is 6.00 at Adenosine receptor A3, 6.00 on Adenosine receptor A1, 9.00 at Adenosine receptor A2b and 6.16 at Adenosine receptor A2a.
On to `CCCn1c(=O)c2[nH]c(-c3cn[nH]c3)nc2n(CCC)c1=O`, for which the pKi on Adenosine receptor A3 was 7.64; on Adenosine receptor A1 it was 7.70; at Adenosine receptor A2b, 8.05; on Adenosine receptor A2a, 6.64.
As to `CCCn1c(=O)c2nc(-c3cnn(CCCc4ccccc4)c3)[nH]c2n(CCC)c1=O`, the results for the pKi at Adenosine receptor A1, on Adenosine receptor A2b and at Adenosine receptor A2a were 7.11, 7.00 and 6.66, respectively. Moreover, the figures for the Ratio Ki in experiment [2] and in experiment [3] were 0.7 and 2, respectively.
On to `CCCn1c(=O)c2[nH]c(-c3cnn(Cc4cccc(C(F)(F)F)c4)c3)nc2n(CCC)c1=O`, for which the Ratio Ki in experiment [1] was 10; in experiment [2], 12; in experiment [3] it was 27. For the same compound, the pKi is 6.82 on Adenosine receptor A3, 6.77 on Adenosine receptor A1, 7.85 at Adenosine receptor A2b and 6.40 at Adenosine receptor A2a.
